Laboratory results taken from ChEMBL document CHEMBL4715736, “Identification of anticancer agents based on the thieno[2,3-b]pyridine and 1H-pyrazole molecular scaffolds” (2016).

Tests used:
Format in all cases: functional
Details in all cases: read-out: Activity
[1] = test system: SF-539; experiment: Growth inhibition of human SF-539 cells assessed as cell growth at 10 uM incubated for 48 hrs by sulforhodamine B assay relative to control
Procedure, shortened: (§1)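 Run by the NCI Developmental Therapeutics Program as part of its 60-line human tumour panel. Each compound tested at a single 10 µM dose. Growth expressed as % relative to untreated control cells (100%).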

[2] = test system: IGROV-1; experiment: Growth inhibition of human IGROV-1 cells assessed as cell growth at 10 uM incubated for 48 hrs by sulforhodamine B assay relative to control
Procedure, shortened: (§2)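 Submitted to the NCI Developmental Therapeutics Program for the NCI60 human tumour cell line panel. First screen at a single 10 µM concentration. Read-out is growth relative to untreated control cells set at 100%.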

[3] = test system: UO-31; experiment: Growth inhibition of human UO-31 cells assessed as cell growth at 10 uM incubated for 48 hrs by sulforhodamine B assay relative to control; procedure, shortened: as §1
[4] = test system: SN12C; experiment: Growth inhibition of human SN12C cells assessed as cell growth at 10 uM incubated for 48 hrs by sulforhodamine B assay relative to control; procedure, shortened: as §1
[5] = test system: T47D; experiment: Growth inhibition of human T47D cells assessed as cell growth at 10 uM incubated for 48 hrs by sulforhodamine B assay relative to control; procedure, shortened: as §1
[6] = test system: MDA-MB-435; experiment: Growth inhibition of human MDA-MB-435 cells assessed as cell growth at 10 uM incubated for 48 hrs by sulforhodamine B assay relative to control; procedure, shortened: as §2
[7] = test system: OVCAR-3; experiment: Growth inhibition of human OVCAR-3 cells assessed as cell growth at 10 uM incubated for 48 hrs by sulforhodamine B assay relative to control; procedure, shortened: as §1
[8] = test system: DU-145; experiment: Growth inhibition of human DU-145 cells assessed as cell growth at 10 uM incubated for 48 hrs by sulforhodamine B assay relative to control
Procedure, shortened: (§3)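 NCI Developmental Therapeutics Program NCI60 panel. Compounds that were active in the 10 µM one-dose screen went on to dose–response testing. Growth at each concentration is expressed relative to untreated control (100%). GI50 (concentration giving 50% of maximal inhibition of proliferation) and TGI (concentration giving total growth inhibition) were derived from the curves.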

[9] = test system: A549; experiment: Growth inhibition of human A549/ATCC cells assessed as cell growth at 10 uM incubated for 48 hrs by sulforhodamine B assay relative to control; procedure, shortened: as §3
[10] = test system: HOP-62; experiment: Growth inhibition of human HOP-62 cells assessed as cell growth at 10 uM incubated for 48 hrs by sulforhodamine B assay relative to control; procedure, shortened: as §2
[11] = test system: M14; experiment: Growth inhibition of human M14 cells assessed as cell growth at 10 uM incubated for 48 hrs by sulforhodamine B assay relative to control; procedure, shortened: as §2
[12] = test system: SF-295; experiment: Growth inhibition of human SF-295 cells assessed as cell growth at 10 uM incubated for 48 hrs by sulforhodamine B assay relative to control; procedure, shortened: as §1
[13] = test system: MDA-MB-231; experiment: Growth inhibition of human MDA-MB-231 cells assessed as cell growth at 10 uM incubated for 48 hrs by sulforhodamine B assay relative to control; procedure, shortened: as §2
[14] = test system: SNB-19; experiment: Growth inhibition of human SNB-19 cells assessed as cell growth at 10 uM incubated for 48 hrs by sulforhodamine B assay relative to control; procedure, shortened: as §1
[15] = test system: MOLT-4; experiment: Growth inhibition of human MOLT-4 cells assessed as cell growth at 10 uM incubated for 48 hrs by sulforhodamine B assay relative to control; procedure, shortened: as §2
[16] = test system: Malme-3M; experiment: Growth inhibition of human Malme-3M cells assessed as cell growth at 10 uM incubated for 48 hrs by sulforhodamine B assay relative to control; procedure, shortened: as §2
[17] = test system: HOP-92; experiment: Growth inhibition of human HOP-92 cells assessed as cell growth at 10 uM incubated for 48 hrs by sulforhodamine B assay relative to control; procedure, shortened: as §2
[18] = test system: HL-60(TB); experiment: Growth inhibition of human HL-60(TB) cells assessed as cell growth at 10 uM incubated for 48 hrs by sulforhodamine B assay relative to control
Procedure, shortened: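 Screened by the NCI Developmental Therapeutics Program on its panel of 60 human tumour cell lines. Compounds were first tested at a single 10 µM dose, and compounds active there went to dose-response curves. Growth is expressed relative to untreated control (100%). GI50 (50% of maximal proliferation inhibition) and TGI (total growth inhibition) were derived from the dose-response data.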

[19] = test system: HCC 2998; experiment: Growth inhibition of human HCC 2998 cells assessed as cell growth at 10 uM incubated for 48 hrs by sulforhodamine B assay relative to control; procedure, shortened: as §3
[20] = test system: CCRF-CEM; experiment: Growth inhibition of human CCRF-CEM cells assessed as cell growth at 10 uM incubated for 48 hrs by sulforhodamine B assay relative to control; procedure, shortened: as §3
[21] = test system: KM12; experiment: Growth inhibition of human KM12 cells assessed as cell growth at 10 uM incubated for 48 hrs by sulforhodamine B assay relative to control; procedure, shortened: as §2
[22] = test system: SK-MEL-5; experiment: Growth inhibition of human SK-MEL-5 cells assessed as cell growth at 10 uM incubated for 48 hrs by sulforhodamine B assay relative to control; procedure, shortened: as §1
[23] = test system: LOX IMVI; experiment: Growth inhibition of human LOX IMVI cells assessed as cell growth at 10 uM incubated for 48 hrs by sulforhodamine B assay relative to control; procedure, shortened: as §2
[24] = test system: U-251; experiment: Growth inhibition of human U-251 cells assessed as cell growth at 10 uM incubated for 48 hrs by sulforhodamine B assay relative to control; procedure, shortened: as §1
[25] = test system: MDA-MB-468; experiment: Growth inhibition of human MDA-MB-468 cells assessed as cell growth at 10 uM incubated for 48 hrs by sulforhodamine B assay relative to control; procedure, shortened: as §2
[26] = test system: RPMI-8226; experiment: Growth inhibition of human RPMI-8226 cells assessed as cell growth at 10 uM incubated for 48 hrs by sulforhodamine B assay relative to control; procedure, shortened: as §1
[27] = test system: OVCAR-5; experiment: Growth inhibition of human OVCAR-5 cells assessed as cell growth at 10 uM incubated for 48 hrs by sulforhodamine B assay relative to control; procedure, shortened: as §1
[28] = test system: NCI-H23; experiment: Growth inhibition of human NCI-H23 cells assessed as cell growth at 10 uM incubated for 48 hrs by sulforhodamine B assay relative to control; procedure, shortened: as §2
[29] = test system: A498; experiment: Growth inhibition of human A498 cells assessed as cell growth at 10 uM incubated for 48 hrs by sulforhodamine B assay relative to control; procedure, shortened: as §3
[30] = test system: UACC-257; experiment: Growth inhibition of human UACC-257 cells assessed as cell growth at 10 uM incubated for 48 hrs by sulforhodamine B assay relative to control; procedure, shortened: as §1
[31] = test system: UACC-62; experiment: Growth inhibition of human UACC-62 cells assessed as cell growth at 10 uM incubated for 48 hrs by sulforhodamine B assay relative to control; procedure, shortened: as §1
[32] = test system: 786-0; experiment: Growth inhibition of human 786-0 cells assessed as cell growth at 10 uM incubated for 48 hrs by sulforhodamine B assay relative to control; procedure, shortened: as §3
[33] = test system: OVCAR-8; experiment: Growth inhibition of human OVCAR-8 cells assessed as cell growth at 10 uM incubated for 48 hrs by sulforhodamine B assay relative to control; procedure, shortened: as §1
[34] = test system: RXF 393; experiment: Growth inhibition of human RXF 393 cells assessed as cell growth at 10 uM incubated for 48 hrs by sulforhodamine B assay relative to control; procedure, shortened: as §1

Row | SMILES | growth at 10 µM [1] [%] | growth at 10 µM [2] [%] | growth at 10 µM [3] [%] | growth at 10 µM [4] [%] | growth at 10 µM [5] [%] | growth at 10 µM [6] [%] | growth at 10 µM [7] [%] | growth at 10 µM [8] [%] | growth at 10 µM [9] [%] | growth at 10 µM [10] [%] | growth at 10 µM [11] [%] | growth at 10 µM [12] [%] | growth at 10 µM [13] [%] | growth at 10 µM [14] [%] | growth at 10 µM [15] [%] | growth at 10 µM [16] [%] | growth at 10 µM [17] [%] | growth at 10 µM [19] [%] | growth at 10 µM [20] [%] | growth at 10 µM [21] [%] | also measured
1 | CC1(C)CCc2cc(-c3ccn(S(=O)(=O)c4ccc(C(C)(C)C)cc4)n3)ccc2O1 | 91.2 | 93.3 | 84.8 | 87.7 | 84.9 | 93 | 91.8 | 70 | 74.6 | 120 | 91.3 | 82.6 | 78.4 | 88.2 | 98.5 | 105 | 73.2 | 98 | 74.4 | 90.5 | growth at 10 µM [18]: 111%; growth at 10 µM [22]: 78%; growth at 10 µM [23]: 96.5%; growth at 10 µM [24]: 80.8%; growth at 10 µM [25]: 52.5%; growth at 10 µM [26]: 65.1%; growth at 10 µM [27]: 99.6%; growth at 10 µM [28]: 83.8%; growth at 10 µM [29]: 68.4%; growth at 10 µM [30]: 63%; growth at 10 µM [31]: 70.4%; growth at 10 µM [32]: 79.9%; growth at 10 µM [33]: 84.5%
2 | CC(=O)Nc1ccc(S(=O)(=O)n2ccc(-c3ccc4c(c3)CCC(C)(C)O4)n2)cc1 | 73.8 | 68 | 67.9 | 89 | 31.1 | 67.3 | 74.4 | 83.5 | 57.8 | 94.4 | 64.7 | 60.2 | 88.6 | 73.3 | 50.7 | 82.5 | 69.8 | 83.3 | 55.4 | 67.4 | growth at 10 µM [18]: 91.9%; growth at 10 µM [22]: 26.3%; growth at 10 µM [23]: 64.1%; growth at 10 µM [24]: 66%; growth at 10 µM [25]: 24.9%; growth at 10 µM [26]: 43.7%; growth at 10 µM [27]: 96.3%; growth at 10 µM [28]: 56.6%; growth at 10 µM [29]: 21.9%; growth at 10 µM [30]: 46%; growth at 10 µM [31]: 62.4%; growth at 10 µM [32]: 79.8%; growth at 10 µM [33]: 69.4%
3 | Cc1cc(C)c(NC(=O)c2sc3nc4c(cc3c2N)CN(Cc2ccccc2)CC4)c(C)c1 | -11 | 42 | 37 | 36 | 12 | -11 | 5 | -12 | 25 | 46 | 17 | 8 | 38 | 44 | 21 | 28 | 12 | 30 | 12 | 15 | growth at 10 µM [34]: 5%; growth at 10 µM [22]: 3%; growth at 10 µM [23]: 29%; growth at 10 µM [24]: 26%; growth at 10 µM [25]: 10%; growth at 10 µM [26]: 13%; growth at 10 µM [27]: 54%; growth at 10 µM [28]: 27%; growth at 10 µM [29]: -7%; growth at 10 µM [30]: 44%; growth at 10 µM [31]: 37%; growth at 10 µM [32]: 23%; growth at 10 µM [33]: 30%
4 | CC1(C)CCc2cc(-c3ccn(S(=O)(=O)c4ccc(Cl)cc4Cl)n3)ccc2O1 | 103 | 94.5 | 73.3 | 89.6 | 76.6 | 95.7 | 101 | 96.9 | 83.7 | 105 | 85.9 | 94.4 | 93.3 | 87.2 | 84.8 | 85.1 | 57.1 | 99.1 | 62.4 | 92.9 | growth at 10 µM [18]: 102%; growth at 10 µM [22]: 97.3%; growth at 10 µM [23]: 104%; growth at 10 µM [24]: 87.9%; growth at 10 µM [25]: 81.5%; growth at 10 µM [26]: 79%; growth at 10 µM [27]: 97.5%; growth at 10 µM [28]: 98.1%; growth at 10 µM [29]: 68.9%; growth at 10 µM [30]: 97.1%; growth at 10 µM [31]: 72.6%; growth at 10 µM [32]: 79%; growth at 10 µM [33]: 97%
